Values joined by “and” are separate entries in the source; they are usually repeats but may differ in a detail not shown here. Equal entries are not always repeated.
Tested on: HEK-293T
Experiment: Multiplex assay against HEK293T
Format: toxicity, cell-based
Conditions: human
How it was run: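 Hoechst33342, BioTracker Green Microtubule Cytoskeleton Dye, MitoTracker Red and Annexin V Alexa Fluor 680 were added to live cells at seeding, and imaging on a CQ1 microscope at 37°C and 5% CO2 followed compound addition. Gating by CellPathfinder machine learning separated cells into Hoechst high-intensity objects or normal cells, then normal cells into healthy, pyknosed or fragmented nuclei, then pyknosed cells into mitotic or apoptotic. Per cents of healthy-nucleus cells are reported for the tubulin, mitochondrial-mass and membrane-permeability phenotypes.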

[1] = 12 h, 1 µM, compound concentration 1 uM
[2] = 12 h, 10 µM, compound concentration 10 uM
[3] = 24 h, 1 µM, compound concentration 1 uM
[4] = 24 h, 10 µM, compound concentration 10 uM
[5] = 48 h, 1 µM, compound concentration 1 uM
[6] = 48 h, 10 µM, compound concentration 10 uM

COc1ccc2nc3ccc(OC)cc3c(SCCCN)c2c1.Cl
Population Apoptotic (%) [1]: 9.64% and 17.91%
Population Fragmented Nuclei (%) [1]: 1.39% and 4.49%
Population Hoechst High Intensity Objects (%) [1]: 0.55% and 0%
Population Membrane Permeable-Phenotype (%) [1]: 1.06% and 0%
Population Mitotic Cells (%) [1]: 90.36% and 82.09%
Population Normal (%) [1]: 99.45% and 100%
Population Pyknosed Nuclei (%) [1]: 46.24% and 85.9%
Population Tubulin-Different-Phenotype (%) [1]: 5.85% and 13.33%
Total Cell Count [1]: 361 and 156
Population Apoptotic (%) [2]: 19.66% and 51.55%
Population Fragmented Nuclei (%) [2]: 81.39% and 89.94%
Population Healthy Nuclei (%) [2]: 8.58% and 2.44%
Population Hoechst High Intensity Objects (%) [2]: 3.16% and 0.62%
Population Membrane Permeable-Phenotype (%) [2]: 0% and 3.23%
Population Mitochondria Different-Phenotype (%) [2]: 15% and 9.68%
Population Mitotic Cells (%) [2]: 80.34% and 48.45%
Population Normal (%) [2]: 96.84% and 99.38%
Population Pyknosed Nuclei (%) [2]: 10.03% and 7.63%
Population Tubulin-Different-Phenotype (%) [2]: 31% and 48.39%
Total Cell Count [2]: 1204 and 1280
Population Apoptotic (%) [3]: 11.89% and 22.43%
Population Fragmented Nuclei (%) [3]: 1.64% and 2.45%
Population Healthy Nuclei (%) [3]: 72.36% and 31.9%
Population Hoechst High Intensity Objects (%) [3]: 0% and 0.61%
Population Membrane Permeable-Phenotype (%) [3]: 1.51% and 3.85%
Population Mitochondria Different-Phenotype (%) [3]: 22.86% and 15.38%
Population Mitotic Cells (%) [3]: 88.11% and 77.57%
Population Normal (%) [3]: 100% and 99.39%
Population Pyknosed Nuclei (%) [3]: 26% and 65.64%
Population Tubulin-Different-Phenotype (%) [3]: 16.33% and 11.54%
Population Apoptotic (%) [4]: 66.98% and 59.74%
Population Fragmented Nuclei (%) [4]: 80.88% and 91.28%
Population Healthy Nuclei (%) [4]: 10.6% and 3.22%
Population Hoechst High Intensity Objects (%) [4]: 1.74% and 0.85%
Population Membrane Permeable-Phenotype (%) [4]: 2.27% and 2.22%
Population Mitochondria Different-Phenotype (%) [4]: 31.06% and 15.56%
Population Mitotic Cells (%) [4]: 33.02% and 40.26%
Population Normal (%) [4]: 98.26% and 99.15%
Population Pyknosed Nuclei (%) [4]: 8.51% and 5.5%
Population Tubulin-Different-Phenotype (%) [4]: 37.88% and 35.56%
Total Cell Count [4]: 1267 and 1411
Population Fragmented Nuclei (%) [5]: 3.15% and 5.62%
Population Healthy Nuclei (%) [5]: 85.43% and 51.69%
Population Hoechst High Intensity Objects (%) [5]: 0.08% and 0.56%
Population Membrane Permeable-Phenotype (%) [5]: 4.52% and 2.17%
Population Mitochondria Different-Phenotype (%) [5]: 15.94% and 31.52%
Population Mitotic Cells (%) [5]: 95.17% and 75%
Population Normal (%) [5]: 99.92% and 99.44%
Population Apoptotic (%) [6]: 52.58% and 29.51%
Population Fragmented Nuclei (%) [6]: 73.59% and 92.69%
Population Hoechst High Intensity Objects (%) [6]: 4.79% and 2.09%
Population Membrane Permeable-Phenotype (%) [6]: 4.62% and 6.67%
Population Mitochondria Different-Phenotype (%) [6]: 54.23% and 53.33%
Population Mitotic Cells (%) [6]: 47.42% and 70.49%
Population Normal (%) [6]: 95.21% and 97.91%
Population Pyknosed Nuclei (%) [6]: 7.17% and 4.2%
Total Cell Count [6]: 1420 and 1482

COc1ccc2c(c1)C(C(=O)N(Cc1ccc(N(C)C)cc1)c1ccc(C(C)C)cc1)CCC2.Cl (stereo not drawn)
Population Apoptotic (%) [1]: 30% and 43%
Population Fragmented Nuclei (%) [1]: 6% and 5%
Population Healthy Nuclei (%) [1]: 80% and 79%
Population Hoechst High Intensity Objects (%) [1]: 7% and 4%
Population Membrane Permeable-Phenotype (%) [1]: 0%
Population Mitochondria Different-Phenotype (%) [1]: 39% and 61%
Population Mitotic Cells (%) [1]: 70% and 56%
Population Normal (%) [1]: 92% and 95%
Population Pyknosed Nuclei (%) [1]: 13% and 14%
Population Tubulin-Different-Phenotype (%) [1]: 27% and 23%
Total Cell Count [1]: 413 and 330
Population Apoptotic (%) [2]: 60% and 63%
Population Fragmented Nuclei (%) [2]: 9% and 4%
Population Healthy Nuclei (%) [2]: 78% and 77%
Population Hoechst High Intensity Objects (%) [2]: 10% and 6%
Population Membrane Permeable-Phenotype (%) [2]: 0%
Population Mitochondria Different-Phenotype (%) [2]: 60% and 75%
Population Mitotic Cells (%) [2]: 39% and 36%
Population Normal (%) [2]: 89% and 93%
Population Pyknosed Nuclei (%) [2]: 11% and 17%
Population Tubulin-Different-Phenotype (%) [2]: 64% and 57%
Total Cell Count [2]: 383 and 361
Population Apoptotic (%) [3]: 31% and 60%
Population Fragmented Nuclei (%) [3]: 9% and 7%
Population Healthy Nuclei (%) [3]: 81% and 79%
Population Hoechst High Intensity Objects (%) [3]: 3% and 6%
Population Membrane Permeable-Phenotype (%) [3]: 0%
Population Mitochondria Different-Phenotype (%) [3]: 20% and 33%
Population Mitotic Cells (%) [3]: 68% and 40%
Population Normal (%) [3]: 96% and 93%
Population Pyknosed Nuclei (%) [3]: 8% and 13%
Population Tubulin-Different-Phenotype (%) [3]: 13% and 11%
Total Cell Count [3]: 567 and 399
Population Apoptotic (%) [4]: 35% and 45%
Population Fragmented Nuclei (%) [4]: 9% and 7%
Population Healthy Nuclei (%) [4]: 73% and 76%
Population Hoechst High Intensity Objects (%) [4]: 10% and 6%
Population Membrane Permeable-Phenotype (%) [4]: 1% and 0%
Population Mitochondria Different-Phenotype (%) [4]: 51% and 60%
Population Mitotic Cells (%) [4]: 64% and 55%
Population Normal (%) [4]: 89% and 93%
Population Pyknosed Nuclei (%) [4]: 17% and 16%
Population Tubulin-Different-Phenotype (%) [4]: 70% and 60%
Total Cell Count [4]: 409 and 389
Population Apoptotic (%) [5]: 20% and 46%
Population Fragmented Nuclei (%) [5]: 12%
Population Healthy Nuclei (%) [5]: 80% and 81%
Population Hoechst High Intensity Objects (%) [5]: 1% and 4%
Population Membrane Permeable-Phenotype (%) [5]: 1% and 0%
Population Mitochondria Different-Phenotype (%) [5]: 10% and 17%
Population Mitotic Cells (%) [5]: 79% and 53%
Population Normal (%) [5]: 98% and 95%
Population Pyknosed Nuclei (%) [5]: 6%
Population Tubulin-Different-Phenotype (%) [5]: 10% and 15%
Total Cell Count [5]: 968 and 631
Population Apoptotic (%) [6]: 59% and 36%
Population Fragmented Nuclei (%) [6]: 15% and 11%
Population Healthy Nuclei (%) [6]: 75% and 79%
Population Hoechst High Intensity Objects (%) [6]: 9% and 3%
Population Membrane Permeable-Phenotype (%) [6]: 6% and 2%
Population Mitochondria Different-Phenotype (%) [6]: 25% and 24%
Population Mitotic Cells (%) [6]: 40% and 63%
Population Normal (%) [6]: 90% and 96%
Population Pyknosed Nuclei (%) [6]: 9% and 8%
Population Tubulin-Different-Phenotype (%) [6]: 53% and 50%
Total Cell Count [6]: 558 and 482
